PubChem BioAssay
The source made the active and inactive calls.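 How the source made its calls, unless noted: active means a full or partial loss of lipid-probe fluorescence in the fish gall bladder, intestine or both, judged by eye; inactive means no fluorescence loss, or compound toxic to the fish.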

How the values were obtained:
[1] = inhibitors of TNFa-induced NFkB p65 translocation, primary screen, imaging, HUVEC, MLSMR starter and 10KST1 sets (AID 438;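 active means inhibition above 20% together with a positive visual image hit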;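 further: compound added about 3h40 before a 20 min TNFalpha stimulation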;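 on inhibition: signal is the nuclear over cytoplasmic p65 intensity ratio per well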); conditions: HUVEC TNFa-induced p65 nuclear translocation; cell count: measured here: nuclei count (cytotoxicity indicator), at 2.08 µM; inhibition: at 2 µM, stronger effect = higher value, 0% TNFa-plus-vehicle, 100% no-TNFa wells
[2] = endothelial E-selectin expression blockers – imaging, HUVEC, immunofluorescence, MLSMR starter and 10KST1 sets, primary screen (AID 487;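 active means visually confirmed hit in the image check and inhibition above 20%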;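 on inhibition: signal is fraction of cell area covered by stained E-selectin grains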;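 on nuclei count: 100% = median nuclei count of all wells on the same plate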); conditions: HUVEC TNFalpha-induced E-selectin immunofluorescence imaging, at 2 µM; inhibition: stronger effect = higher value; nuclei count: measured here: cell number, toxicity
[3] = Primary imaging screen for DUSP6 inhibitors that restore phospho-Erk in transfected HeLa cells, chemical complementation (AID 609;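 active means compounds giving at least 50% inhibition in the cell-based MKP-3 phosphatase rescue imaging test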;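 on inhibition: phospho-Erk level distribution per well compared with pooled transfected vehicle control wells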); conditions: HeLa MKP-3 transfected, phospho-Erk imaging KS statistic, at 10 µM, cells stimulated with TPA for 15 min
[4] = biological target: Dual specificity protein phosphatase 6 (Homo sapiens) (UniProt Q16828); assay: as above; conditions: HeLa MKP-3 transfected, phospho-Erk imaging KS statistic; at 10 µM; stronger effect = higher value; cells stimulated with TPA for 15 min
[5] = biological target: Voltage-gated potassium channel subunit beta-2 (Rattus norvegicus) (UniProt P62483); assay: inhibitors of rat Kvbeta2 reductase activity – biochemical, NADPH fluorescence, primary screen (AID 622;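 active means fluorescence slope higher than the sample average by over 3 SD, cut at about -0.22 in these data, passing the limit was not always enough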;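 further: slope of raw intensity against log time taken from 70 to 1610 s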); conditions: recombinant KvBeta, 4-cyanobenzaldehyde reduction, at 10 µM, stronger effect = higher value
[6] = biological target: Voltage-gated potassium channel subunit beta-2 (Rattus norvegicus) (UniProt P62483); assay: enhancers of rat Kvbeta2 NADPH turnover – biochemical, NADPH fluorescence, primary screen (AID 623;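 active means NADPH fluorescence slope more negative than the mean of all samples by about 3 SD, 99.7% confidence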;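 further: fluorescence intensity change per second fitted from 20 to 320 s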); conditions: Recombinant KvBeta, NADPH fluorescence decrease slope, 10 min; at 10 µM; stronger effect = lower value
[7] = biological target: Muscarinic acetylcholine receptor M4 (Homo sapiens) (UniProt P08173); assay: M4-linked GIRK flux change, two-sided – cell-based, HEK293 M4/GIRK, thallium flux, BTC-AM, M4 allosteric agonist project, primary screen (AID 625;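 active means fluorescence slope after compound addition differing from the mean of all tested samples at 99.7% confidence, mostly higher but some lower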;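 further: thallium influx through GIRK channels coupled to M4 in HEK293 cells with BTC-AM dye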); conditions: at 10 µM, actives lie on both sides
In short: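 Material – HEK293 cells with M4 receptor and GIRK channels · Buffer or medium – pH 7.3 thallium assay buffer · Doses – one dose, 10 µM final · Timing – cells overnight at 37 °C, BTC-AM loading 1 h, reads 2 min total · Measured by – kinetic fluorescence with BTC-AM dye · Controls – carbachol and DMSO controls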

[8] = inhibitors of larval lipid processing in zebrafish, primary screen, whole organism, PED6 fluorescence, gall bladder and intestine (AID 686); conditions: Zebrafish larvae PED6 lipid processing, fluorescence scoring; screened at 20 µM (by protocol);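 further: larvae 5 to 7 days old with five fish per well; signal comes from phospholipase A2 cleavage of quenched PED6 carried via bile; overnight exposure to compound and PED6 before scoring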
In short: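 system = live zebrafish larvae aged 5-7 days, whole organism | probe or stimulus = ingested quenched lipid PED6 at 100 nM | doses = 20 µM single dose | timing = overnight exposure | detection = fluorescence microscopy with visual scoring of gall bladder and intestine | read-out = visual per-well fluorescence inhibition score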

[9] = loss of swimming-algae plug formation – whole organism, Chlamydomonas reinhardtii, WT vs cilia-less mutant, absorbance, 96-well, primary screen (AID 463189;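 active means inhibition at or above 50% relative to wild type and mutant plate controls; inactive means inhibition below 50%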;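 further: 0% = wild type cc124 cells in DMSO and 100% = ciliumless bld1 mutant cells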); conditions: Chlamydomonas reinhardtii gravitaxis, OD600 absorbance, 2 days; at 10 µM; stronger effect = higher value
[10] = measured here: cell density z-score
[11] = measured here: nuclear c-Myc green intensity z-score
[12] = measured here: nuclear pErk red intensity z-score, stronger effect = higher value

Chain of Dual specificity protein phosphatase 6 (Homo sapiens) (Q16828 whole entry, looked up): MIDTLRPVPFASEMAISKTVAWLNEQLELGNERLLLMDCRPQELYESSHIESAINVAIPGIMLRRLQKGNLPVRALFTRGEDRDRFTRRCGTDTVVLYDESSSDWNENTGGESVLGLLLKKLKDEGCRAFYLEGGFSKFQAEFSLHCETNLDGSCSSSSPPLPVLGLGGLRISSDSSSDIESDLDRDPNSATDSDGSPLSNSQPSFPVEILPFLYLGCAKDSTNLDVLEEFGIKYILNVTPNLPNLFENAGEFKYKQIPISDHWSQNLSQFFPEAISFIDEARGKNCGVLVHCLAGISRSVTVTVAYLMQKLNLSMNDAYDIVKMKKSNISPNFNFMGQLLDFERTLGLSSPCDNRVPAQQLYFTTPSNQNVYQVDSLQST
Chain of Muscarinic acetylcholine receptor M4 (Homo sapiens) (P08173 whole entry, looked up): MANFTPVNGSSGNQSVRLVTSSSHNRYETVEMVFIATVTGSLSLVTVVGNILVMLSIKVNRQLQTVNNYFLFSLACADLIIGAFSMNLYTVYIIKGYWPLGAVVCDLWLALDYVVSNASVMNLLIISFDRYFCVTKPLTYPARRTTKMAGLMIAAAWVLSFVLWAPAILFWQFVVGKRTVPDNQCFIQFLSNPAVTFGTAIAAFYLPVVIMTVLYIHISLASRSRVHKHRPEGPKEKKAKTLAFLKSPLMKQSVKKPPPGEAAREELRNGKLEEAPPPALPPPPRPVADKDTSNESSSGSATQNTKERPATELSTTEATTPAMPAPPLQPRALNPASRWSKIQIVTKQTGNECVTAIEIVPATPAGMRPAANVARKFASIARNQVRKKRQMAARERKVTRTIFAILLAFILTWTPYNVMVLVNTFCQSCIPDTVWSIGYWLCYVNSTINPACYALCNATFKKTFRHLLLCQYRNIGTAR
Chain of Voltage-gated potassium channel subunit beta-2 (Rattus norvegicus) (P62483 whole entry, looked up): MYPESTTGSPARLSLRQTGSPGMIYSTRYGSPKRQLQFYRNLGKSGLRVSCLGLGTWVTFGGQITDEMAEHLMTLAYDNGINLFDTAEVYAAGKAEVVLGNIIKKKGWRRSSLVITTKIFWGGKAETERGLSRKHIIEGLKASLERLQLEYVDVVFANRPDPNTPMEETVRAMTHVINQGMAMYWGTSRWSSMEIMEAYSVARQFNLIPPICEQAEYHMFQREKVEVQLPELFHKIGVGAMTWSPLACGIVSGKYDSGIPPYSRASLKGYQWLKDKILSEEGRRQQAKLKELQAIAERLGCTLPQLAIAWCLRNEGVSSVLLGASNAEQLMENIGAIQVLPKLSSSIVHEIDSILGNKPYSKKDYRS

Row | Structure (SMILES) | cell count [1] | inhibition [1] | inhibition [2] | nuclei count [2] [%] | z-score [3, 10] | z-score [3, 11] | z-score [3, 12] | inhibition [4] | fluorescence slope [5] | NADPH fluorescence slope [6] | fluorescence slope [7] | outcome [8] | inhibition [9]
1 | COc1cccc(N2CCN(C(=O)c3ccc(=O)oc3)CC2C)c1 (stereo not drawn) | 548 | -13.7% (inactive) | -2.6% (inactive) | 114 | 0.444 | -0.0742 | 1.46 | -2.91% (inactive) | -0.418 (inactive) | 6.4e-07 (inactive) | 0.00472 (inactive) | inactive | 13.7% (inactive)
2 | c1ccc2c(c1)[nH]c1c(N3CCN(C4CCCCC4)CC3)ncnc12 | 601 | -21% (inactive) | -59.2% (inactive) | 172 | 0.663 | -1.44 | -1.01 | 27.4% (inactive) | -0.169 (inactive) | -1.6e-05 (inactive) | 0.00557 (inactive) | inactive | 18.4% (inactive)
3 | CN(C)c1ccc(C=Nc2cnn(C)c2C(N)=O)cc1 | 657 | 5.6% (inactive) | 2% (inactive) | 112 | -0.322 | 0.511 | 0.593 | 9.91% (inactive) | -0.548 (inactive) | -8.2e-05 (inactive) | 0.00504 (inactive) | inactive | 13.4% (inactive)
4 | COc1ccc(C2C(C#N)=C(C)NC3=C2C(=O)c2ccccc23)cc1 (stereo not drawn) | 678 | 0.7% (inactive) | -27.5% (inactive) | 145 | 1.09 | 1.69 | -1.69 | 21.8% (inactive) | -0.5 (inactive) | -4.8e-05 (inactive) | 0.00419 (inactive) | inactive | -2.6% (inactive)
5 | CCOC(=O)NC(Nc1sc2c(c1C(N)=O)CCCC2)(C(=O)OCC)C(F)(F)F (stereo not drawn) | 707 | -5.7% (inactive) | -51.4% (inactive) | 144 | 0.203 | -0.663 | 1.92 | 16.5% (inactive) | -0.448 (inactive) | -1.9e-05 (inactive) | 0.00659 (inactive) | inactive | 1.44% (inactive)
6 | COc1cc(N2CCCC2)c(OC)cc1/C=c1/sc2nc3ccccc3n2c1=O | 499 | -8.5% (inactive) | -137% (inactive) | 155 | -1.29 | 0.0669 | -0.774 | 39.3% (inactive) | -0.438 (inactive) | -3.3e-05 (inactive) | 0.00712 (inactive) | inactive | 3.75% (inactive)
7 | Cc1cc(=O)oc(C)c1C(=O)NCC(C)NC(=O)c1c(C)cc(=O)oc1C (stereo not drawn) | 531 | 3.7% (inactive) | 32.8% (inactive) | 164 | 0.5 | -1.12 | -0.355 | 19.8% (inactive) | -0.384 (inactive) | -5.3e-05 (inactive) | 0.00562 (inactive) | inactive | 20.8% (inactive)
8 | O=c1[nH]cnc2c1cnn2Cc1ccccc1 | 509 | -2.1% (inactive) | -58.3% (inactive) | 145 | 0.233 | -0.586 | 0.288 | -3.97% (inactive) | -0.354 (inactive) | -5.1e-05 (inactive) | 0.00657 (inactive) | inactive | -9.15% (inactive)
9 | CCCCCSc1nc(C)c(CC(=O)O)c(=O)[nH]1 | 400 | -8.8% (inactive) | -27.1% (inactive) | 114 | 0.718 | -0.507 | -1.88 | 1.04% (inactive) | -0.477 (inactive) | -5.1e-06 (inactive) | 0.00563 (inactive) | inactive | 34.5% (inactive)
10 | CNc1oc(-c2ccccc2Cl)nc1C#N | 368 | 4.3% (inactive) | 23.8% (inactive) | 79.3 | 0.949 | -0.665 | 0.059 | 3.56% (inactive) | -0.594 (inactive) | -4.5e-05 (inactive) | 0.00508 (inactive) | active; weak signal in gallbladder and intestine | 19.9% (inactive)
11 | COc1ccc(CC(=O)Nc2cccc(-c3nnc(-c4ccco4)o3)c2)cc1 | 671 | -0.9% (inactive) | 6.2% (inactive) | 177 | -0.286 | 1.67 | 1.63 | -15.1% (inactive) | -0.475 (inactive) | -8e-05 (inactive) | 0.00587 (inactive) | inactive | 0.83% (inactive)
12 | CSc1nc(N)nc(SCC(=O)C23CC4CC(CC(C4)C2)C3)c1C#N | 491 | 2.8% (inactive) | -70.2% (inactive) | 94.4 | -0.797 | 0.314 | -0.79 | 15.9% (inactive) | -0.334 (inactive) | -1.7e-05 (inactive) | 0.00876 (inactive) | inactive | 35.9% (inactive)
13 | C=CCn1c(=O)c(C(=O)NCCN(CC)CC)c(O)c2ccccc21 | 560 | 0% (inactive) | -97% (inactive) | 170 | 1.11 | -0.484 | 1.3 | 27.8% (inactive) | -0.368 (inactive) | -2.4e-05 (inactive) | 0.00442 (inactive) | inactive | 42.6% (inactive)
14 | CCN(CC)CCOC(=O)c1c(C)n(C)c2ccc(OC)cc12 | 669 | -3.7% (inactive) | -50.2% (inactive) | 150 | 0.791 | -1.04 | -1.03 | 4.37% (inactive) | -0.466 (inactive) | -0.000107 (inactive) | 0.00645 (inactive) | inactive | 32.6% (inactive)
15 | O=C(OCCN1CCOCC1)c1ccc2c(c1)OCCO2 | 644 | -12.8% (inactive) | 1.7% (inactive) | 180 | 0.036 | 0.0112 | 0.434 | -9.53% (inactive) | -0.473 (inactive) | -6.5e-05 (inactive) | 0.00543 (inactive) | inactive | -3.31% (inactive)
16 | COc1cccc(Cn2c(NCc3ccco3)nc3c2c(=O)n(C)c(=O)n3C)c1 | 704 | -6.1% (inactive) | -198% (inactive) | 180 | 0.733 | 0.0104 | 0.0373 | 27.8% (inactive) | -0.476 (inactive) | -0.000112 (inactive) | 0.00767 (inactive) | inactive | 0.377% (inactive)
17 | CC(C)c1ccc(O)c(N)c1 | 660 | -20.9% (inactive) | -16.4% (inactive) | 180 | 1.39 | -1.5 | 0.0534 | 22.1% (inactive) | -0.527 (inactive) | -1.2e-05 (inactive) | 0.00607 (inactive) | inactive | 11.1% (inactive)
18 | N#Cc1c(NCCCO)nc(-c2ccccc2)c2c1CCCC2 | 598 | -4.5% (inactive) | -60.9% (inactive) | 154 | -0.266 | 0.00477 | 1.17 | -0.233% (inactive) | -0.435 (inactive) | -0.000107 (inactive) | 0.00541 (inactive) | inactive | 0.512% (inactive)
19 | CCC(=O)NC1(C(F)(F)F)C(=O)Nc2c1c(=O)[nH]c(=O)n2Cc1ccco1 (stereo not drawn) | 652 | -2.8% (inactive) | -96.3% (inactive) | 167 | -1.08 | 0.161 | 0.694 | 1.04% (inactive) | -0.497 (inactive) | -8.6e-05 (inactive) | 0.00505 (inactive) | inactive | 9.21% (inactive)
20 | COc1ccccc1C(=O)Nc1cc(Cl)ccc1O | 582 | -2.4% (inactive) | -76% (inactive) | 123 | -1.1 | 0.45 | 1.34 | 9.42% (inactive) | -0.431 (inactive) | -0.000129 (inactive) | 0.00516 (inactive) | inactive | 21.5% (inactive)
21 | CCOc1ccc(NC(=O)CSC2=C(C#N)C(c3ccc4c(c3)OCO4)CC(=O)N2)cc1 (stereo not drawn) | 639 | 0.6% (inactive) | 75.3% (inactive) | 140 | 0.00899 | -0.0485 | -0.833 | -6.06% (inactive) | -0.47 (inactive) | -5.2e-05 (inactive) | 0.00582 (inactive) | inactive | 14.4% (inactive)
